From paper PMC3929184 (Journal of controlled release : official journal of the …, 2013) come the findings set out here.

The target in one data set is furin protease (Homo sapiens, UniProt P09958). The data set can be described thus: In vitro cleavage by furin protease. It counts as in vitro ADME. Particulars: Figure S1.
Data set [1] is described as follows: Glucose tolerance test after nasal administration in mice. It counts as in vivo, WT C57BL/6 mice. Particulars: systemic uptake monitored functionally by glucose-tolerance test. An outline of the steps: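 Male C57BL/6 mice (6-9 weeks; Nnt deletion), acclimatized 2 weeks, fasted 18 h, lightly isoflurane-anesthetized. 20 μL of test peptide or its glycolipid conjugate (various concentrations) or saline was dripped slowly into the nasal cavity. After 1 h, glucose 2 g/kg was injected (n = 2 each). Blood glucose was read by glucometer from ~5 μL tail-nick blood at set times, and AUC was calculated.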

Chain of furin protease (P09958 108-794): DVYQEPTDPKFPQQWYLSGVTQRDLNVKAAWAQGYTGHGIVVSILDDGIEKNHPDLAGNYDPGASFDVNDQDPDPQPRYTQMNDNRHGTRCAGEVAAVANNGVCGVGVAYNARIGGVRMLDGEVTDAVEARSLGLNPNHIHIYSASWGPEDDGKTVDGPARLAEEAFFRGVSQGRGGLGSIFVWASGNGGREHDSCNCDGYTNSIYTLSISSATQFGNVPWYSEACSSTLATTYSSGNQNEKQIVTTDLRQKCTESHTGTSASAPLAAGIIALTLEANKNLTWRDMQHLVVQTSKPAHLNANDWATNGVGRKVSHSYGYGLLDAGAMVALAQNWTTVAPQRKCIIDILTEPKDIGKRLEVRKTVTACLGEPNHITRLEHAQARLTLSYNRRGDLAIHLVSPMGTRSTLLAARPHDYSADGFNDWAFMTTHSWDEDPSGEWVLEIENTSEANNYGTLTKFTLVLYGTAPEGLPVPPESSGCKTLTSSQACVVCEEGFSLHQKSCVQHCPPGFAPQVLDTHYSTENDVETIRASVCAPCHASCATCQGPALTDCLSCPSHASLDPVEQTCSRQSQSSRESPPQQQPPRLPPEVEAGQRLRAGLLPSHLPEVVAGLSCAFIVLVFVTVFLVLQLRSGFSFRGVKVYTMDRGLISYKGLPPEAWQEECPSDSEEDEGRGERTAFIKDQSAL

On to Glucagon-like peptide-1 [GLP-1*], for which the “Cleavage by the furin protease” value at furin protease is “resistant to cleavage”. Moreover, the “Mucosal absorption after nasal application” value in data set [1] was “evidence for absorption”.
